Measured values: ChEMBL document CHEMBL4665830, “Self-Adjuvanting Cancer Vaccines from Conjugation-Ready Lipid A Analogues and Synthetic Long Peptides” (J Med Chem, 2020)
Each block holds one compound with its values, some of them ahead of it. Calls of active or inactive are those of the source. The rule behind the calls is not given here. Where a SMILES comes first, the peptide text is derived from it. [ ]: non-standard residue; d: D form. The star is where a group is joined. X1 = CCCCCCCCCCC[C@H](CC(=O)N[C@H]1[C@H](OC[C@H](NC(=O)C[C@@H](CCCCCCCCCCC)OC(=O)CCCCCCCCC)C(=O)O)O[C@H](CNC(=O)COCCOCCOCCNC(=O)CCCN2C(=O)CC(*)C2=O)[C@@H](OP(=O)(O)O)[C@@H]1OC(=O)C[C@@H](CCCCCCCCCCC)OC(=O)CCCCCCCCC)OC(=O)CCCCCCCCC; X2 = CCCCCCCCCCC[C@H](CC(=O)N[C@H]1[C@H](OC[C@H](NC(=O)C[C@@H](CCCCCCCCCCC)OC(=O)CCCCCCCCC)C(=O)O)O[C@H](COC(=O)COCCOCCOCCNC(=O)CCCN2C(=O)CC(*)C2=O)[C@@H](OP(=O)(O)O)[C@@H]1OC(=O)C[C@@H](CCCCCCCCCCC)OC(=O)CCCCCCCCC)OC(=O)CCCCCCCCC; Mpa = O=C(O)CCS

Legend:
[1] = target: T1, Toll-like receptor 4 (Mus musculus) (UniProt Q9QUK6); test: Activation of TLR4 in C57BL/6 mouse dendritic cells assessed as induction of IL-12p40 secretion at 0.098 to 100 nM incubated for 24 hrs by ELISA; details: Dendritic cell, dose nM 0.098-100, time 24.0 hrs
T1 sequence (whole entry): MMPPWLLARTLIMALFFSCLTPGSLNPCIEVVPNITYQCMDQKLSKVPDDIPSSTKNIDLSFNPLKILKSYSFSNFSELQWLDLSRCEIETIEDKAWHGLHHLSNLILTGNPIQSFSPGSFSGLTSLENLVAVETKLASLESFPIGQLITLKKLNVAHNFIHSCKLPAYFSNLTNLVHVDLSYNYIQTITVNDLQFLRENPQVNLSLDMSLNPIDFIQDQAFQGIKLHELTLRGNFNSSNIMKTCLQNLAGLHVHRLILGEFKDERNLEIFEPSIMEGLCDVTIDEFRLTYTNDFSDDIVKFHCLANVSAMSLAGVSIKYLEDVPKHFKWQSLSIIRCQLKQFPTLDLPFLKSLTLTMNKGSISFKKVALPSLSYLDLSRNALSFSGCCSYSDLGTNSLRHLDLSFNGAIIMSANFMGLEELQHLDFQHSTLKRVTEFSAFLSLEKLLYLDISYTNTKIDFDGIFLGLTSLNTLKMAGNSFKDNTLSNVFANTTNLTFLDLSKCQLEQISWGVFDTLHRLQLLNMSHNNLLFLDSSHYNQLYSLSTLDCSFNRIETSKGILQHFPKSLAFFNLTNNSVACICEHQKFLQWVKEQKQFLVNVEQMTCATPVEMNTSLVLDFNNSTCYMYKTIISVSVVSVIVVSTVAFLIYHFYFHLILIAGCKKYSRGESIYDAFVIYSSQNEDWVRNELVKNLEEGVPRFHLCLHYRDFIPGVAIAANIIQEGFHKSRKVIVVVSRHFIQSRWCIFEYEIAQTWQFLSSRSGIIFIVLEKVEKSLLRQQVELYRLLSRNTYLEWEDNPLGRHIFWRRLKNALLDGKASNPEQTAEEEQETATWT
How it was run: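 D1 cells (immature spleen-derived DC line, C57BL/6 H-2b), 50 000 per well in R1-supplemented IMDM, given an equal volume of 2x compound in medium (500 μM DMSO stocks, sonicated 15 min). Incubated 24 h at 37 °C; IL-12p40 in supernatant measured by ELISA. MPLA served as TLR4 control; unconjugated peptide as negative control.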

Mus musculus [2] = test: Induction of T-cell activation in C57BL/6 mouse assessed as induction of SIINFEKL-specific T-cell responses in blood at 5 nmol dosed intradermally; format: functional, organism-based
B3Z = test: Induction of T-cell activation in SIINFEKL-specific mouse B3Z cells at 0.875 to 7 uM by colorimetry based in-vitro antigen presentation assay; format: functional; details: dose microM 0.875-7
Mus musculus [3] = test: Induction of T-cell activation in C57BL/6 mouse assessed as induction of SIINFEKL-specific T-cell responses in inguinal lymph nodes at 5 nmol dosed intradermally followed by booster dose after 14 days and measured after 8 days; format: functional, organism-based; details: time 22.0 day
Mus musculus [4] = test: Induction of T-cell activation in C57BL/6 mouse assessed as induction of differentiation into effector memory T cells at 5 nmol dosed intradermally followed by booster dose after 14 days and measured after 7 days; format: functional, organism-based; details: time 21.0 day
Mus musculus [5] = test: (§1) Induction of T-cell activation in C57BL/6 mouse assessed as increase in SIINFEKL-specific CD8+ T cells level in inguinal lymph nodes at 5 nmol dosed intradermally followed by booster dose after 14 days and 1 week later injection of cells loaded with SIINFEKL peptide and measured after 18 hrs post last dose by CFSE staining based flow cytometric analysis; format: functional, organism-based; details: time 21.0 day
Mus musculus [6] = test: Induction of T-cell activation in C57BL/6 mouse assessed as induction of differentiation into memory CD127+/KLRG1low responses at 5 nmol dosed intradermally followed by booster dose after 14 days and measured after 7 days; format: functional, organism-based; details: time 21.0 day
Mus musculus [7] = test: Induction of T-cell activation in C57BL/6 mouse assessed as induction of SIINFEKL-specific T-cell responses in blood at 5 nmol dosed intradermally followed by booster dose after 14 days and measured after 7 days; format: functional, organism-based; details: time 21.0 day
Mus musculus [8] = test: Induction of T-cell activation in C57BL/6 mouse assessed as induction of SIINFEKL-specific T-cell responses in spleen at 5 nmol dosed intradermally followed by booster dose after 14 days and measured after 8 days; format: functional, organism-based; details: time 22.0 day
Mus musculus [9] = test: as §1, with “induction of specific killing of the SIINFEKL-loaded target cells” for “increase”, “spleen” for “SIINFEKL-specific CD8+ T cells level in inguinal lymph nodes”; format: functional, organism-based; details: time 21.0 day

Activity ([1]; filed as activator): Active
SMILES: CCCCCCCCCCC[C@@H](O)CC(=O)N[C@@H]1[C@@H](OC(=O)C[C@H](O)CCCCCCCCCCC)[C@H](O)[C@@H](CO[C@@H]2O[C@H](CO)[C@@H](OP(=O)(O)O)[C@H](OC(=O)C[C@@H](CCCCCCCCCCC)OC(=O)CCCCCCCCC)[C@H]2NC(=O)C[C@@H](CCCCCCCCCCC)OC(=O)CCCCCCCCC)O[C@H]1O

Activity ([1]; filed as activator): Active
SMILES: CCCCCCCCCCC[C@H](CC(=O)N[C@H]1[C@H](OC[C@H](NC(=O)C[C@@H](CCCCCCCCCCC)OC(=O)CCCCCCCCC)C(=O)O)O[C@H](CNC(=O)COCCOCCOCCNC(C)=O)[C@@H](OP(=O)(O)O)[C@@H]1OC(=O)C[C@@H](CCCCCCCCCCC)OC(=O)CCCCCCCCC)OC(=O)CCCCCCCCC

Activity ([1]; filed as activator): Active
SMILES: CCCCCCCCCCC[C@H](CC(=O)N[C@H]1[C@H](OC[C@H](NC(=O)C[C@@H](CCCCCCCCCCC)OC(=O)CCCCCCCCC)C(=O)O)O[C@H](CO)[C@@H](OP(=O)(O)O)[C@@H]1OC(=O)C[C@@H](CCCCCCCCCCC)OC(=O)CCCCCCCCC)OC(=O)CCCCCCCCC
Activity (Mus musculus [2]): Active
Activity (B3Z): Active

Activity [1]: inactive
SMILES: CCCCCCCCCCC[C@H](CC(=O)N[C@H]1[C@H](OC[C@H](NC(=O)C[C@@H](CCCCCCCCCCC)OC(=O)CCCCCCCCC)C(=O)O)O[C@H](COC(=O)CCCCCCCCCCNC(C)=O)[C@@H](OP(=O)(O)O)[C@@H]1OC(=O)C[C@@H](CCCCCCCCCCC)OC(=O)CCCCCCCCC)OC(=O)CCCCCCCCC

Activity ([1]; filed as activator): Active
SMILES: CCCCCCCCCCC[C@H](CC(=O)N[C@H]1[C@H](OC[C@H](NC(=O)C[C@@H](CCCCCCCCCCC)OC(=O)CCCCCCCCC)C(=O)O)O[C@H](COC(=O)COCCOCCOCCNC(C)=O)[C@@H](OP(=O)(O)O)[C@@H]1OC(=O)C[C@@H](CCCCCCCCCCC)OC(=O)CCCCCCCCC)OC(=O)CCCCCCCCC

Activity [1]: inactive
SMILES: CCCCCCCCCCC[C@H](CC(=O)N[C@H]1[C@H](OC[C@H](NC(=O)C[C@@H](CCCCCCCCCCC)OC(=O)CCCCCCCCC)C(=O)O)O[C@H](CNC(=O)COCCOCCOCCNC(=O)CCCN2C(=O)CC(SCCC(=O)N[C@@H](CC(=O)O)C(=O)N[C@@H](CCC(=O)O)C(=O)N[C@H](C(=O)N[C@@H](CO)C(=O)NCC(=O)N[C@@H](CC(C)C)C(=O)N[C@@H](CCC(=O)O)C(=O)N[C@@H](CCC(N)=O)C(=O)N[C@@H](CC(C)C)C(=O)N[C@@H](CCC(=O)O)C(=O)N[C@@H](CO)C(=O)N[C@H](C(=O)N[C@H](C(=O)N[C@@H](CC(N)=O)C(=O)N[C@@H](Cc3ccccc3)C(=O)N[C@@H](CCC(=O)O)C(=O)N[C@@H](CCCCN)C(=O)N[C@@H](CC(C)C)C(=O)N[C@@H](C)C(=O)N[C@@H](C)C(=O)N[C@@H](C)C(=O)N[C@@H](C)C(=O)N[C@@H](C)C(=O)N[C@@H](CCCCN)C(N)=O)[C@@H](C)CC)[C@@H](C)CC)C(C)C)C2=O)[C@@H](OP(=O)(O)O)[C@@H]1OC(=O)C[C@@H](CCCCCCCCCCC)OC(=O)CCCCCCCCC)OC(=O)CCCCCCCCC (stereo not given in full) ([Mpa](X1)DEVSGLEQLESIINFEKLAAAAAK-NH2)
Activity (Mus musculus [2]): Active
Activity (Mus musculus [3]): Active
Activity (Mus musculus [4]): Active
Activity (B3Z): Active
Activity (Mus musculus [5]): Active
Activity (Mus musculus [6]): Active
Activity (Mus musculus [7]): Active
Activity (Mus musculus [8]): Active
Activity (Mus musculus [9]): Active

Activity ([1]; filed as activator): Active
SMILES: CCCCCCCCCCC[C@H](CC(=O)N[C@H]1[C@H](OC[C@H](NC(=O)C[C@@H](CCCCCCCCCCC)OC(=O)CCCCCCCCC)C(=O)O)O[C@H](COC(=O)COCCOCCOCCNC(=O)CCCN2C(=O)CC(SCCC(=O)N[C@@H](CC(=O)O)C(=O)N[C@@H](CCC(=O)O)C(=O)N[C@H](C(=O)N[C@@H](CO)C(=O)NCC(=O)N[C@@H](CC(C)C)C(=O)N[C@@H](CCC(=O)O)C(=O)N[C@@H](CCC(N)=O)C(=O)N[C@@H](CC(C)C)C(=O)N[C@@H](CCC(=O)O)C(=O)N[C@@H](CO)C(=O)N[C@H](C(=O)N[C@H](C(=O)N[C@@H](CC(N)=O)C(=O)N[C@@H](Cc3ccccc3)C(=O)N[C@@H](CCC(=O)O)C(=O)N[C@@H](CCCCN)C(=O)N[C@@H](CC(C)C)C(=O)N[C@@H](C)C(=O)N[C@@H](C)C(=O)N[C@@H](C)C(=O)N[C@@H](C)C(=O)N[C@@H](C)C(=O)N[C@@H](CCCCN)C(N)=O)[C@@H](C)CC)[C@@H](C)CC)C(C)C)C2=O)[C@@H](OP(=O)(O)O)[C@@H]1OC(=O)C[C@@H](CCCCCCCCCCC)OC(=O)CCCCCCCCC)OC(=O)CCCCCCCCC (stereo not given in full) ([Mpa](X2)DEVSGLEQLESIINFEKLAAAAAK-NH2)
Activity (Mus musculus [2]): Active
Activity (Mus musculus [3]): Active
Activity (Mus musculus [4]): Active
Activity (B3Z): Active
Activity (Mus musculus [6]): Active
Activity (Mus musculus [7]): Active
Activity (Mus musculus [8]): Active
